According to ChEMBL document CHEMBL1157903, “Synthesis and structure-activity relationships of 2-aryl-4-oxazolylmethoxy benzylglycines and 2-aryl-4-thiazolylmethoxy benzylglycines as novel, potent PPARalpha selective activators- PPARalpha and PPARgamma selectivity modulation” (Bioorg Med Chem Lett, 2010):

Biological target: T1, Peroxisome proliferator-activated receptor alpha (Homo sapiens, UniProt Q07869)
T1 sequence (Q07869 whole entry): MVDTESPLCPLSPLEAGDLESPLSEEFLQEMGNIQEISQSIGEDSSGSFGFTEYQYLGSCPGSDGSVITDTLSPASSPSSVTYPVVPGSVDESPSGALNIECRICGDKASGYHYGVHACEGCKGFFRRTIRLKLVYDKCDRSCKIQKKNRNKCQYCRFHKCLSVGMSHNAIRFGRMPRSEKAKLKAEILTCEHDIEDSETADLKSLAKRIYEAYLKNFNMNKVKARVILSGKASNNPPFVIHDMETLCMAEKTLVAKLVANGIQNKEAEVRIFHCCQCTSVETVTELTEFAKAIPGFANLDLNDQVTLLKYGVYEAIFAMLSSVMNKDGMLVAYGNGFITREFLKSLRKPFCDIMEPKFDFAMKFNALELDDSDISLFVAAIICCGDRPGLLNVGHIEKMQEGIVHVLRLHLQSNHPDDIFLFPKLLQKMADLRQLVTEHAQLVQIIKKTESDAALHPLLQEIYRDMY
Assay: Agonist activity against human Gal4-fussed PPARalpha in HEK293 cells by luciferase reporter gene assay
Type: functional, cell-based
Details: not given
Summary of the method: (§1)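 Transactivation assay in HEK293 cells with a luciferase reporter. After cell lysis, luciferin is added and luminescence is read. EC50 is the ligand concentration giving half-maximal fold induction. Maximal efficacy is expressed as % of standards, with fenofibrate at 100 µM = 100% for PPARα and rosiglitazone at 1 µM = 100% for PPARγ. Data are normalized to known agonists at 1 µM.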

| Compound | EC50 |
| --- | --- |
| COC(=O)N(CC(=O)O)Cc1cccc(OCc2csc(-c3ccc(Cl)cc3)n2)c1 | 90 nM |
| COC(=O)N(CC(=O)O)[C@@H](C)c1cccc(OCc2coc(-c3ccc(C)cc3)n2)c1 | 87 nM |
| COC(=O)N(CC(=O)O)Cc1cccc(OCc2csc(-c3ccccc3Cl)n2)c1 | > 2500 nM |
| Cc1ccc(F)c(OC(=O)N(CC(=O)O)[C@@H](C)c2cccc(OCc3coc(-c4ccc(Cl)cc4)n3)c2)c1 | 471 nM |
| COC(=O)N(CC(=O)O)Cc1cccc(OCc2csc(-c3ccccc3)n2)c1 | 304 nM |
| COC(=O)N(CC(=O)O)Cc1cccc(OCc2coc(-c3ccc(F)cc3F)n2)c1 | 1090 nM |
| COC(=O)N(CC(=O)O)Cc1cccc(OCc2coc(-c3cccc(C)c3)n2)c1 | 451 nM |

The next lines start with the values.

| EC50 | Compound |
| --- | --- |
| 235 nM | COC(=O)N(CC(=O)O)Cc1cccc(OCc2coc(-c3ccc(F)cc3)n2)c1 |
| 145 nM | C[C@@H](c1cccc(OCc2coc(-c3ccc(Cl)cc3)n2)c1)N(CC(=O)O)C(=O)Oc1ccccc1 |
| 73 nM | COC(=O)N(CC(=O)O)[C@@H](C)c1cccc(OCc2coc(-c3ccc(Cl)cc3)n2)c1 |
| 66 nM | COc1ccc(OC(=O)N(CC(=O)O)[C@@H](C)c2cccc(OCc3coc(-c4ccc(Cl)cc4)n3)c2)cc1 |

Biological target: T2, Peroxisome proliferator-activated receptor alpha (Homo sapiens) (UniProt Q07869)
T2 sequence (whole entry): T1 sequence (Q07869 whole entry)
Assay: Agonist activity against human Gal4-fussed PPARalpha by luciferase reporter gene assay relative to finofibrate
Type: functional
Details: not given
Summary of the method: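 Gal4-fused human PPARα transactivation in HEK293 cells with a luciferase reporter, read as luminescence after cell lysis and luciferin addition. EC50 is the ligand concentration (µM) giving half-maximal fold induction. Maximal efficacy is expressed as a percentage of fenofibrate at 100 µM (set as 100%). Intrinsic activity is the response at 1 µM as a percentage of the standard at 1 µM.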

| Compound | Emax |
| --- | --- |
| COC(=O)N(CC(=O)O)Cc1cccc(OCc2csc(-c3ccc(Cl)cc3)n2)c1 | 90% |
| COC(=O)N(CC(=O)O)[C@@H](C)c1cccc(OCc2coc(-c3ccc(C)cc3)n2)c1 | 87% |
| Cc1ccc(F)c(OC(=O)N(CC(=O)O)[C@@H](C)c2cccc(OCc3coc(-c4ccc(Cl)cc4)n3)c2)c1 | 56% |
| COC(=O)N(CC(=O)O)Cc1cccc(OCc2csc(-c3ccccc3)n2)c1 | 70% |
| COC(=O)N(CC(=O)O)Cc1cccc(OCc2coc(-c3ccc(F)cc3F)n2)c1 | 78% |
| COC(=O)N(CC(=O)O)Cc1cccc(OCc2nc(-c3ccc(Cl)cc3)oc2C)c1 | 79% |
| COC(=O)N(CC(=O)O)Cc1cccc(OCc2coc(-c3cccc(C)c3)n2)c1 | 92% |

More lines, now with the values ahead:

| Emax | Compound |
| --- | --- |
| 88% | COC(=O)N(CC(=O)O)Cc1cccc(OCc2coc(-c3ccc(F)cc3)n2)c1 |
| 53% | C[C@@H](c1cccc(OCc2coc(-c3ccc(Cl)cc3)n2)c1)N(CC(=O)O)C(=O)Oc1ccccc1 |
| 65% | COC(=O)N(CC(=O)O)[C@@H](C)c1cccc(OCc2coc(-c3ccc(Cl)cc3)n2)c1 |
| 69% | COc1ccc(OC(=O)N(CC(=O)O)[C@@H](C)c2cccc(OCc3coc(-c4ccc(Cl)cc4)n3)c2)cc1 |

Biological target: T3, Peroxisome proliferator-activated receptor gamma (Homo sapiens, UniProt P37231)
T3 sequence (P37231 whole entry): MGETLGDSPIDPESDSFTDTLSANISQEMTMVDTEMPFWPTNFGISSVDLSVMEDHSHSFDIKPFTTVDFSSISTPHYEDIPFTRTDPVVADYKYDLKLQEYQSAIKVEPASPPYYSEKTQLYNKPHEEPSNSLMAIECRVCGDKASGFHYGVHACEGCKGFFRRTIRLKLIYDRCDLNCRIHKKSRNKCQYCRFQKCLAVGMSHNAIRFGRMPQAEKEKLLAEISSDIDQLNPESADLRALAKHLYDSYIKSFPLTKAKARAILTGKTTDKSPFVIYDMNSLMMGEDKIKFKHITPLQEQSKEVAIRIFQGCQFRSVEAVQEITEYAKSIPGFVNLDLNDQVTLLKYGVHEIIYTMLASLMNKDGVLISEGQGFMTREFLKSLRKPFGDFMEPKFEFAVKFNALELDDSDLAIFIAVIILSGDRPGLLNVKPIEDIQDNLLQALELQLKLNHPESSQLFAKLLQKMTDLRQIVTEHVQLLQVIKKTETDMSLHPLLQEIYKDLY
Assay: Agonist activity against human Gal4-fussed PPARgamma in HEK293 cells by luciferase reporter gene assay
Type: functional, cell-based
Details: not given
Summary of the method: as §1

| Compound | EC50 |
| --- | --- |
| COC(=O)N(CC(=O)O)Cc1cccc(OCc2csc(-c3ccc(Cl)cc3)n2)c1 | 4690 nM |
| COC(=O)N(CC(=O)O)[C@@H](C)c1cccc(OCc2coc(-c3ccc(C)cc3)n2)c1 | 20700 nM |
| COC(=O)N(CC(=O)O)Cc1cccc(OCc2csc(-c3ccccc3Cl)n2)c1 | 5040 nM |
| Cc1ccc(F)c(OC(=O)N(CC(=O)O)[C@@H](C)c2cccc(OCc3coc(-c4ccc(Cl)cc4)n3)c2)c1 | 710 nM |
| COC(=O)N(CC(=O)O)Cc1cccc(OCc2csc(-c3ccccc3)n2)c1 | > 25000 nM |
| COC(=O)N(CC(=O)O)Cc1cccc(OCc2coc(-c3ccc(F)cc3F)n2)c1 | > 25000 nM |
| COC(=O)N(CC(=O)O)Cc1cccc(OCc2coc(-c3cccc(C)c3)n2)c1 | > 25000 nM |

Now from value to compound:

| EC50 | Compound |
| --- | --- |
| > 25000 nM | COC(=O)N(CC(=O)O)Cc1cccc(OCc2coc(-c3ccc(F)cc3)n2)c1 |
| 1690 nM | C[C@@H](c1cccc(OCc2coc(-c3ccc(Cl)cc3)n2)c1)N(CC(=O)O)C(=O)Oc1ccccc1 |
| > 8300 nM | COC(=O)N(CC(=O)O)[C@@H](C)c1cccc(OCc2coc(-c3ccc(Cl)cc3)n2)c1 |
| 970 nM | COc1ccc(OC(=O)N(CC(=O)O)[C@@H](C)c2cccc(OCc3coc(-c4ccc(Cl)cc4)n3)c2)cc1 |

Test system: Hamster
Assay: Antidyslipidemic activity in hamster assessed as decrease in HDL level at 10 mg/kg, po
Type: functional, Cricetinae
Parameters: scale not given: the % may be the effect or the level left
Details: not given
Summary of the method: (§2)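 Hamsters kept on high-fat diet for 2 weeks, then dosed 10 mg/kg by oral gavage once daily for 21 days (n = 8). Vehicle: 5% cremophor, 10% NMP, 5% EtOH, 80% water. HDL-c and TG measured at study end. Statistics by Dunnett test, p < 0.05.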

| Compound | Activity |
| --- | --- |
| COC(=O)N(CC(=O)O)Cc1cccc(OCc2nc(-c3ccc(Cl)cc3)oc2C)c1 | 20% |

Test system: Hamster
Assay: Antidyslipidemic activity in hamster assessed as decrease in triglyceride level at 10 mg/kg, po
Type: functional, Cricetinae
Parameters: scale not given: the % may be the effect or the level left
Details: not given
Summary of the method: as §2

| Compound | Activity |
| --- | --- |
| COC(=O)N(CC(=O)O)Cc1cccc(OCc2nc(-c3ccc(Cl)cc3)oc2C)c1 | 77% |

Test system: not listed separately
Assay: Volume of distribution at steady state Sprague-Dawley rat at 5 mg/kg, iv and 10 mg/kg, po
Type: ADME, organism-based
Details: in vivo, read-out: Vdss
Summary of the method: (§3)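 Male Sprague-Dawley rats (n = 2) given 5 mg/kg IV and 10 mg/kg PO. Vehicle: 10% NMP, 20% PEG-400, 70% potassium phosphate buffer.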

| Compound | Vd |
| --- | --- |
| COC(=O)N(CC(=O)O)Cc1cccc(OCc2nc(-c3ccc(Cl)cc3)oc2C)c1 | 0.7 L/kg |

Test system: not listed separately
Assay: Clearance in Sprague-Dawley rat at 5 mg/kg, iv and 10 mg/kg, po
Type: ADME, organism-based
Details: in vivo
Summary of the method: as §3

| Compound | clearance |
| --- | --- |
| COC(=O)N(CC(=O)O)Cc1cccc(OCc2nc(-c3ccc(Cl)cc3)oc2C)c1 | 4.3 mL/min/kg |

Test system: not listed separately
Assay: Half life in Sprague-Dawley rat at 5 mg/kg, iv and 10 mg/kg, po
Type: ADME, organism-based
Details: in vivo
Summary of the method: as §3

| Compound | half-life |
| --- | --- |
| COC(=O)N(CC(=O)O)Cc1cccc(OCc2nc(-c3ccc(Cl)cc3)oc2C)c1 | 3.2 h |

Test system: not listed separately
Assay: Mean retention time in Sprague-Dawley rat at 5 mg/kg, iv and 10 mg/kg, po
Type: ADME, organism-based
Details: in vivo
Summary of the method: as §3

| Compound | MRT |
| --- | --- |
| COC(=O)N(CC(=O)O)Cc1cccc(OCc2nc(-c3ccc(Cl)cc3)oc2C)c1 | 2.8 h |

Test system: Hamster
Assay: Induction of PDK4 mRNA level in hamster liver at 10 mg/kg, po after 6 hrs relative to fenofibrate
Type: functional, Cricetinae
Details: not given
Summary of the method: (§4)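 Single oral dose of 10 mpk in hamsters, with fenofibrate reference at 100 mpk. Liver PDK4 and HD mRNA measured at 6 h post-dose. Values expressed relative to fenofibrate, set as 100%.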

| Compound | Activity |
| --- | --- |
| COC(=O)N(CC(=O)O)Cc1cccc(OCc2nc(-c3ccc(Cl)cc3)oc2C)c1 | 230% |

Test system: Hamster
Assay: Induction of hydrase mRNA level in hamster liver at 10 mg/kg, po after 6 hrs relative to fenofibrate
Type: functional, Cricetinae
Details: not given
Summary of the method: as §4

| Compound | Activity |
| --- | --- |
| COC(=O)N(CC(=O)O)Cc1cccc(OCc2nc(-c3ccc(Cl)cc3)oc2C)c1 | 277% |

Organism: Cricetulus griseus
Assay: Agonist activity at hamster PPARalpha relative to fenofibrate
Type: functional
Details: not given

| Compound | Emax |
| --- | --- |
| COC(=O)N(CC(=O)O)Cc1cccc(OCc2nc(-c3ccc(Cl)cc3)oc2C)c1 | 83% |

Biological target: T4, Peroxisome proliferator-activated receptor gamma (Homo sapiens) (UniProt P37231)
T4 sequence (whole entry): T3 sequence (P37231 whole entry)
Assay: Agonist activity against human Gal4-fussed PPARgamma by luciferase reporter gene assay relative to rosiglitazone
Details: not given

| Compound | Emax |
| --- | --- |
| COC(=O)N(CC(=O)O)Cc1cccc(OCc2csc(-c3ccc(Cl)cc3)n2)c1 | 35% |
| COC(=O)N(CC(=O)O)[C@@H](C)c1cccc(OCc2coc(-c3ccc(C)cc3)n2)c1 | 130% |
| COC(=O)N(CC(=O)O)Cc1cccc(OCc2csc(-c3ccccc3Cl)n2)c1 | 55% |
| Cc1ccc(F)c(OC(=O)N(CC(=O)O)[C@@H](C)c2cccc(OCc3coc(-c4ccc(Cl)cc4)n3)c2)c1 | 58% |
| COC(=O)N(CC(=O)O)Cc1cccc(OCc2nc(-c3ccc(Cl)cc3)oc2C)c1 | 82% |

Second part, the compound after the results:

| Emax | Compound |
| --- | --- |
| 43% | C[C@@H](c1cccc(OCc2coc(-c3ccc(Cl)cc3)n2)c1)N(CC(=O)O)C(=O)Oc1ccccc1 |
| 189% | COC(=O)N(CC(=O)O)[C@@H](C)c1cccc(OCc2coc(-c3ccc(Cl)cc3)n2)c1 |
| 62% | COc1ccc(OC(=O)N(CC(=O)O)[C@@H](C)c2cccc(OCc3coc(-c4ccc(Cl)cc4)n3)c2)cc1 |
